Columns and labels:
[1] = target: T1, Ephrin type-B receptor 4 (Homo sapiens) (UniProt P54760); test: Inhibition of EphB4 ACT labeling site in human Huh-7 cells at 1 uM by KiNativ Profiling analysis relative to control; format: cell-based
T1 sequence (whole entry): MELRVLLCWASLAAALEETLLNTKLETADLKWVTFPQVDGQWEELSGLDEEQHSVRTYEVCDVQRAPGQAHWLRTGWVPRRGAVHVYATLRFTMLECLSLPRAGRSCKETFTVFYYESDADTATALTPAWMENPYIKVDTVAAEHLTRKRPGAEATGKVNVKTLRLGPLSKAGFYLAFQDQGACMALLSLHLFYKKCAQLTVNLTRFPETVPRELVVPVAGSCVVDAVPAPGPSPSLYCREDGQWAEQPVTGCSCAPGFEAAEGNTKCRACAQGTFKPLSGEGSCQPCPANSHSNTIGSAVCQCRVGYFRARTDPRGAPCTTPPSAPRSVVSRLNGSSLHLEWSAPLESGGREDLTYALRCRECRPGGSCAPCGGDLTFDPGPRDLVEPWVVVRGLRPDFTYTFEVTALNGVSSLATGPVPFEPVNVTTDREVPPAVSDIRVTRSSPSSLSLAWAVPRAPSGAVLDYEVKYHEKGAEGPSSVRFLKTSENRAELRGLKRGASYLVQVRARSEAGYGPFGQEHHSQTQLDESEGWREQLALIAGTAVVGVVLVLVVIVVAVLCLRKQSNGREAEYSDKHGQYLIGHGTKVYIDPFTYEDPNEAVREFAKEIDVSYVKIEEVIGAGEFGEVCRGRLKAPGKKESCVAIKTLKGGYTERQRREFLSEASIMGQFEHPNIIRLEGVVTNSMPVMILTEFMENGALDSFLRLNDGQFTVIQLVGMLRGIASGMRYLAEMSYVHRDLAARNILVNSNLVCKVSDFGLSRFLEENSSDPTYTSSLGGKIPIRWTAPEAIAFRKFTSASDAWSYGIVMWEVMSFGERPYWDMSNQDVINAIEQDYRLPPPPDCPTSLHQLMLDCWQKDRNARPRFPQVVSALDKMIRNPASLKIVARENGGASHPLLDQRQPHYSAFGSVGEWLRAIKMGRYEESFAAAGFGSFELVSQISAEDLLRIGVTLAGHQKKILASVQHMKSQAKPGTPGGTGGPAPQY

[2] = target: 5'-AMP-activated protein kinase catalytic subunit alpha-1 (Homo sapiens) (UniProt Q13131); test: Inhibition of AMPKa1 ATP Loop labeling site in human A-375 cells at 0.05 uM by KiNativ Profiling analysis relative to control; format: cell-based
[3] = target: Epidermal growth factor receptor (Homo sapiens) (UniProt P00533); test: Inhibition of EGFR ACT labeling site harbouring LLGAEEKEYHAEGGKVPIK in human A-375 cells at 0.05 uM by KiNativ Profiling analysis relative to control; format: cell-based
[4] = target: Tyrosine-protein kinase JAK1 (Homo sapiens) (UniProt P23458); test: Inhibition of JAK1 domain2 ACT labeling site in human A-375 cells at 5 uM by KiNativ Profiling analysis relative to control; format: cell-based
[5] = target: Tyrosine-protein kinase Fer (Homo sapiens, UniProt P16591); test: Inhibition of FER Lys1 labeling site harbouring DKTSVAVKTCKEDLPQELK in human A-375 cells at 0.5 uM by KiNativ Profiling analysis relative to control; format: cell-based
[6] = target: Serine/threonine-protein kinase Nek7 (Homo sapiens) (UniProt Q8TDX7); test: Inhibition of NEK7 Lys1 labeling site in human A-375 cells at 0.5 uM by KiNativ Profiling analysis relative to control; format: cell-based
[7] = target: Serine/threonine-protein kinase Nek7 (Homo sapiens) (UniProt Q8TDX7); test: Inhibition of NEK7 ACT labeling site in human A-375 cells at 5 uM by KiNativ Profiling analysis relative to control; format: cell-based
[8] = target: Aurora kinase B (Homo sapiens) (UniProt Q96GD4); test: Inhibition of AurB ATP Loop labeling site in human A-375 cells at 5 uM by KiNativ Profiling analysis relative to control; format: cell-based
How it was run: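 Live A375 melanoma cells were treated with compound at 5 or 0.5 μM, then lysed. The lysates were labeled with a lysine-reactive ATP or ADP-biotin probe. Kinase protection from probe labeling was measured by KiNativ.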

[9] = target: 5'-AMP-activated protein kinase catalytic subunit alpha-1 (Homo sapiens) (UniProt Q13131); test: Inhibition of AMPKa1 Lys1 labeling site in human A-375 cells at 0.05 uM by KiNativ Profiling analysis relative to control; format: cell-based
[10] = target: T2, NUAK family SNF1-like kinase 2 (Homo sapiens) (UniProt Q9H093); test: Inhibition of NuaK2 Lys1 labeling site in human A-375 cells at 0.5 uM by KiNativ Profiling analysis relative to control; format: cell-based
T2 sequence (whole entry): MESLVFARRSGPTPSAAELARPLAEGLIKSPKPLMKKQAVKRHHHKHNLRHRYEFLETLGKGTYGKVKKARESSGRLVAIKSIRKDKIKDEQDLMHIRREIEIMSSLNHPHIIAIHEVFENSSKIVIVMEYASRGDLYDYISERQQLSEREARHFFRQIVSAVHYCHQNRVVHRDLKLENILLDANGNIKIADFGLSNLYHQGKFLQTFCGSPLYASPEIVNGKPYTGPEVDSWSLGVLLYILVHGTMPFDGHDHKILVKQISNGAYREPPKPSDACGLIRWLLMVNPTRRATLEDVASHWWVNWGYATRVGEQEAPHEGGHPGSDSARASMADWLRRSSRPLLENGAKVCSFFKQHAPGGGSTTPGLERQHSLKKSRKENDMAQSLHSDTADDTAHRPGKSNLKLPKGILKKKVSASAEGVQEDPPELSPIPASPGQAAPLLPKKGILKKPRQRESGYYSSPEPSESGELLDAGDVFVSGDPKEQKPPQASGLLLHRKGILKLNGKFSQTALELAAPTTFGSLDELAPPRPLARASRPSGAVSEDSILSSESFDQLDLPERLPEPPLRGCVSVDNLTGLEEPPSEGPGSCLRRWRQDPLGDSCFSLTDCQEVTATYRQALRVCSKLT

[11] = target: Serine/threonine-protein kinase 10 (Homo sapiens) (UniProt O94804); test: Inhibition of LOK Lys1 labeling site harbouring NKETGALAAAKVIETK in human A-375 cells at 0.05 uM by KiNativ Profiling analysis relative to control; format: cell-based
[12] = target: Serine/threonine-protein kinase 25 (Homo sapiens) (UniProt O00506); test: Inhibition of YSK1 Lys2 labeling site in human A-375 cells at 0.5 uM by KiNativ Profiling analysis relative to control; format: cell-based
[13] = target: Mitogen-activated protein kinase 14 (Homo sapiens, UniProt Q16539); test: Inhibition of p38 alpha (unknown origin) by KiNativ Profiling analysis

Chain of 5'-AMP-activated protein kinase catalytic subunit alpha-1 (Homo sapiens) (Q13131 whole entry, looked up): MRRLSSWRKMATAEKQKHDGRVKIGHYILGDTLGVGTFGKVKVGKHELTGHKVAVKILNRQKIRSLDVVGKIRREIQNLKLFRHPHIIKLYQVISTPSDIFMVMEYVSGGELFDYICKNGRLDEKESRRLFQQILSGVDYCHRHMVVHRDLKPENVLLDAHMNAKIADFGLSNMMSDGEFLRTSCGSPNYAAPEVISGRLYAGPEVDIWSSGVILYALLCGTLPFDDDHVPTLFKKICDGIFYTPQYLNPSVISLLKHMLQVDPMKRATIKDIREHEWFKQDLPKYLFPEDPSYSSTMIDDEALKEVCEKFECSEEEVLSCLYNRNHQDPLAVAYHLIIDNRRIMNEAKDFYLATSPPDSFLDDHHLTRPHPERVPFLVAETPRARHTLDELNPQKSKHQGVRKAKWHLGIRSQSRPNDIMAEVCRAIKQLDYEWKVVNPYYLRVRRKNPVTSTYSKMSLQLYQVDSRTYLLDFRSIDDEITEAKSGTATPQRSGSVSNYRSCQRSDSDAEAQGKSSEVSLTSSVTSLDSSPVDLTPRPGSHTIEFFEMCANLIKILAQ
Chain of Serine/threonine-protein kinase Nek7 (Homo sapiens) (Q8TDX7 whole entry, looked up): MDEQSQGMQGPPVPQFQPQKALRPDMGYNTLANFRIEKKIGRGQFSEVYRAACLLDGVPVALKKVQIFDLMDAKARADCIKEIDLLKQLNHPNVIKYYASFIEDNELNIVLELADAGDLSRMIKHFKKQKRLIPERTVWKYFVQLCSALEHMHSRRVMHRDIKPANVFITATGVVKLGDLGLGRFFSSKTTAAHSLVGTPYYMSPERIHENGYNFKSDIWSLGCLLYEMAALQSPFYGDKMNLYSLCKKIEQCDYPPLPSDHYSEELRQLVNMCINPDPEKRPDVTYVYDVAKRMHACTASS
Chain of Tyrosine-protein kinase JAK1 (Homo sapiens) (P23458 whole entry, the tested form may be a part): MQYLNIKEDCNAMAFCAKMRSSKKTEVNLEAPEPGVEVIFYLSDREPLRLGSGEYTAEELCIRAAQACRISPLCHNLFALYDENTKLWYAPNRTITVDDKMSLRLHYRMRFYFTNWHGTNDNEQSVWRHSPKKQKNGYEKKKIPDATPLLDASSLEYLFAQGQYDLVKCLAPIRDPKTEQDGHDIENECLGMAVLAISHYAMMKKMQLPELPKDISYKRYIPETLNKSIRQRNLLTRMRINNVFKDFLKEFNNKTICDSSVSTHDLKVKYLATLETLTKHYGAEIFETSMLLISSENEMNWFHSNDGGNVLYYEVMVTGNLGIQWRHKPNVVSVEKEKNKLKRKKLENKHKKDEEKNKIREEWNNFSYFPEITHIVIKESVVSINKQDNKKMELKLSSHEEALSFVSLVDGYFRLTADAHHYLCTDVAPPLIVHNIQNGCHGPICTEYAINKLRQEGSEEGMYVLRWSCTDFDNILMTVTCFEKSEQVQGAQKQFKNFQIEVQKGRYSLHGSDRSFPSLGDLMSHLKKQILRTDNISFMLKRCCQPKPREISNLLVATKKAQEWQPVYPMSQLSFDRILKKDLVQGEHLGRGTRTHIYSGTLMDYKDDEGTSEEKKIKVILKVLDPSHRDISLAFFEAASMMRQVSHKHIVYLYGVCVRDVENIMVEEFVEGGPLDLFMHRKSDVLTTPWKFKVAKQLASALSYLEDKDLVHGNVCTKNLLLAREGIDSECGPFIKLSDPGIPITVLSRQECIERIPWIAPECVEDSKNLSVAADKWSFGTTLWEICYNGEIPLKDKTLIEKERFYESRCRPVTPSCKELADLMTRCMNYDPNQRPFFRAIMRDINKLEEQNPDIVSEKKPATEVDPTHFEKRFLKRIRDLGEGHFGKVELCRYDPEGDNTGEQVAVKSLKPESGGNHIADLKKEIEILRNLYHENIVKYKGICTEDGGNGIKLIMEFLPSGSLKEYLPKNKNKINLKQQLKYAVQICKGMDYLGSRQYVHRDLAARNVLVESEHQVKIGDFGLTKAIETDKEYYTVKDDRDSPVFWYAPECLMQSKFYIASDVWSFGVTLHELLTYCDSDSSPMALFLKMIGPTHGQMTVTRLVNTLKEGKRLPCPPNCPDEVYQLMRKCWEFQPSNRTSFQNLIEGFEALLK
Chain of Epidermal growth factor receptor (Homo sapiens) (P00533 whole entry, the tested form may be a part): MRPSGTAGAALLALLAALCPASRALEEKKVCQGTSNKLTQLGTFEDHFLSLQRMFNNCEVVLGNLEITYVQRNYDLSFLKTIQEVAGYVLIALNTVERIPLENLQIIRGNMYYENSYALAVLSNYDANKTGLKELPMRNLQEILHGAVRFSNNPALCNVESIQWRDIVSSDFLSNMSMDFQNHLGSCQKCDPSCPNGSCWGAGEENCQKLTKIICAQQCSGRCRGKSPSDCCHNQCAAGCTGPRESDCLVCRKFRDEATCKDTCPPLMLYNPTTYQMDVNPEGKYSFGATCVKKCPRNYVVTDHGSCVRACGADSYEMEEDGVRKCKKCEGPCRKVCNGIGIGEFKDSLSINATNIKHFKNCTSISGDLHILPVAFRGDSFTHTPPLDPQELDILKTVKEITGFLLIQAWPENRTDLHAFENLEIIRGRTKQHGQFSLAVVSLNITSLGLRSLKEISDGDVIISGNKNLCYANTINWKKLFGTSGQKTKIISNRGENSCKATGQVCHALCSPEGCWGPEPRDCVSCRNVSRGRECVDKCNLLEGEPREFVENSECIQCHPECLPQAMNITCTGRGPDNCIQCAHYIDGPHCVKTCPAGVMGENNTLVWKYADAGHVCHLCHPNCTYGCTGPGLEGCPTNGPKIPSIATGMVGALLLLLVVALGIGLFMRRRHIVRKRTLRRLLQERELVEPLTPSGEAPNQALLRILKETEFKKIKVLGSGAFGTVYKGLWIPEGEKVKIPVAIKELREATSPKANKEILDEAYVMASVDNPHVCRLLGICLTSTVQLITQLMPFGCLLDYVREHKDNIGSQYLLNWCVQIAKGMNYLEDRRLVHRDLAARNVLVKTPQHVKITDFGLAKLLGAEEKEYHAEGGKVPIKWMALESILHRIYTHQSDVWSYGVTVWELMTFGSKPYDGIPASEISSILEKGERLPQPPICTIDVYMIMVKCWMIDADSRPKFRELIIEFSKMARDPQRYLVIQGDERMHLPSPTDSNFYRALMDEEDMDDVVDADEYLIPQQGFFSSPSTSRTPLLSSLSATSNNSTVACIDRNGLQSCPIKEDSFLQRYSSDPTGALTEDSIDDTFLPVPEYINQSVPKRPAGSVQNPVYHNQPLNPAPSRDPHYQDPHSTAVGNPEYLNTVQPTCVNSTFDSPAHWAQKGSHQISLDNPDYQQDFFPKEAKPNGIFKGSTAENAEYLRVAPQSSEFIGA
Chain of Serine/threonine-protein kinase 25 (Homo sapiens) (O00506 whole entry, looked up): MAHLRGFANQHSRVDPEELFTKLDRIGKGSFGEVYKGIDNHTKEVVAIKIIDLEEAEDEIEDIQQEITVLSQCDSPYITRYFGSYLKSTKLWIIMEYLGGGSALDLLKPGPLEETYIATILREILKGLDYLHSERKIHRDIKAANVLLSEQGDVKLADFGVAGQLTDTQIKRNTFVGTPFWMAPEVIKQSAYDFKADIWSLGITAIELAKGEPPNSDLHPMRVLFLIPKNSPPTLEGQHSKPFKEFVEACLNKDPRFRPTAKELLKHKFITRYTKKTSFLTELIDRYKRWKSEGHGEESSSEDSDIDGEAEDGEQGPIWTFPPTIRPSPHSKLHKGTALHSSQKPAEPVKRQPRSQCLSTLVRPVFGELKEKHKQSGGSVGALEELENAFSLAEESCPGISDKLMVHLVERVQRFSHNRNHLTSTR
Chain of Tyrosine-protein kinase Fer (P16591 whole entry, looked up): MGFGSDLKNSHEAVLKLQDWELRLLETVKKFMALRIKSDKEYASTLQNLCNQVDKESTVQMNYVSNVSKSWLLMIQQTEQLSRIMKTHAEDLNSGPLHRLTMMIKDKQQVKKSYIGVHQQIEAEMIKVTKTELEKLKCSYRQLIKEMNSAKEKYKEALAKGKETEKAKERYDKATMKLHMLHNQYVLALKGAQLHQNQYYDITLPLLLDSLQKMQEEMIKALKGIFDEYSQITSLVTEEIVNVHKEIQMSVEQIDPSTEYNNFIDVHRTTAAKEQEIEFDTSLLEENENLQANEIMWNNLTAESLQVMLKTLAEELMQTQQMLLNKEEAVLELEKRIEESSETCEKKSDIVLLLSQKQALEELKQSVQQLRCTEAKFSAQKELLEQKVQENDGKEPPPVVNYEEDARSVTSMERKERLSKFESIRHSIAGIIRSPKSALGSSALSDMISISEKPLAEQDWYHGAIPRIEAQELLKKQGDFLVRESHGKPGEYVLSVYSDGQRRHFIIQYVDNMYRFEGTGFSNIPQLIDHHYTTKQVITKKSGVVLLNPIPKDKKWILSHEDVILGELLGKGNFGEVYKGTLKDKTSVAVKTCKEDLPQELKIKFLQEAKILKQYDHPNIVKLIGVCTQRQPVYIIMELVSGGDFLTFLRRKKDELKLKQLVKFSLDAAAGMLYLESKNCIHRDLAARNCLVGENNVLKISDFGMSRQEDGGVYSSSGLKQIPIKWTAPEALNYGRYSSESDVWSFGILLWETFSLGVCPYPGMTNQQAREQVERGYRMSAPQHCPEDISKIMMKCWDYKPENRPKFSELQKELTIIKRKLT
Chain of Aurora kinase B (Homo sapiens) (Q96GD4 whole entry): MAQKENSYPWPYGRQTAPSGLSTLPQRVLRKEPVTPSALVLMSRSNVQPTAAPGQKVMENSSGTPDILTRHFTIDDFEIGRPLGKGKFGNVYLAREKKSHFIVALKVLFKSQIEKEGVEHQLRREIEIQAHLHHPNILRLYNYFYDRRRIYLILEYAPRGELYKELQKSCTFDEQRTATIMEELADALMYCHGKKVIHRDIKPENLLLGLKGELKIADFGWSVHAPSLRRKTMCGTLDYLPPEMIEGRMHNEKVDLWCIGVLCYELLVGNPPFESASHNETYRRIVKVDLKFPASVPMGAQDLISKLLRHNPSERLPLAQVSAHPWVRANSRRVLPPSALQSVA

Compound | inhibition [1] [%] | inhibition [2] [%] | inhibition [3] [%] | inhibition [4] [%] | inhibition [5] [%] | inhibition [6] [%] | inhibition [7] [%] | inhibition [8] [%] | inhibition [9] [%] | inhibition [10] [%] | inhibition [11] [%] | inhibition [12] [%] | IC50 [13] [nM]
CNc1cc(Oc2cc(C(=O)Nc3cc(N4CCN(C)CC4)cc(C(F)(F)F)c3)ccc2C)ncn1 | 75.4 |  |  |  |  |  |  |  |  |  |  |  | 
CCN1CCN(Cc2ccc(NC(=O)c3ccc(C)c(Oc4ccnc5[nH]ccc45)c3)cc2C(F)(F)F)CC1 | 12.1 | -4.4 | 17.5 | 95.4 | 87 | -0.5 | -3.5 | 31.4 | 13.4 | 9.4 | 47.2 | 12.5 | 102
CCN1CCN(Cc2ccc(NC(=O)c3ccc(C)c(/C=C/c4cnc5[nH]ccc5c4OC)c3)cc2C(F)(F)F)CC1 |  | -8.8 | -6.7 | 69.2 | 30 | 7.8 | -6.2 | 48.5 | 7.4 | 6.4 | 34.5 | 9.8 | 238

From ChEMBL document CHEMBL5696442, “Discovery of type II inhibitors of TGFβ-activated kinase 1 (TAK1) and mitogen-activated protein kinase kinase kinase kinase 2 (MAP4K2)” (J Med Chem, 2015)
